# Experiments:
# Plasma [1] = experiment: fAUC (0-infinity) in immunocompetent SKH1 mouse plasma at 50 mg/kg, sc; assay type: ADME, organism-based; design: dose 50 mg/kg, route subcutaneous; details: in vivo
# Outline: (§1)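 Female SKH1 hairless mice, immunocompetent or cyclophosphamide-neutropenic, infected s.c. with MRSA OC 8525 or P. aeruginosa OC 4354 on the Cytodex beads (left flank), sterile beads on the right. Single dose 24 h later: s.c. at the nape, or linezolid 50 mg/kg oral. Plasma and skin (DMSO homogenate) sampled over time, HPLC with diode array.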
# Staphylococcus aureus [2] = experiment: Antimicrobial activity against methicillin-resistant Staphylococcus aureus OC 8525 infected in SKH1 mouse assessed as log change in bacterial colony forming unit per gram of skin tissue at 6.2 mg/kg/day, sc (reference value: 0.8 deltalog CFU); assay type: functional; details: route subcutaneous
# Outline: (§2)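 Female hairless immunocompetent SKH1 mice were anaesthetised and injected s.c. with 0.2 ml Cytodex bead inoculum (0.1% vol/vol beads in BHI; 6.7–7.0 log10 CFU/mouse): MSSA OC 4172 in the left flank, MRSA OC 8525 in the right. Drug was given at 1, 3, 25 and 27 h post-infection. At 48 h, flank lesions were excised, weighed and homogenised in saline, then plated on TSA (18 h, 37°C). The value is Δlog CFU/g versus the inoculum, from 5 mice/dose, run twice and pooled.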
# [3] = fT>MIC in Staphylococcus aureus OC 8525 infected sc dosed SKH1 mouse administered in 24 hrs dosing interval; assay type: functional
# Outline: (§3)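 Plasma levels came from female hairless SKH1 mice given single s.c. doses at the nape 24 h after flank s.c. infection with Cytodex beads. S. aureus work used immunocompetent mice. P. aeruginosa work used mice made neutropenic with cyclophosphamide i.p., 150 mg/kg at day −5 and 100 mg/kg at day −1. Drug assayed by HPLC with diode-array detection. Noncompartmental analysis.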
# [4] = Protein binding in mouse plasma; assay type: ADME, cell-free; details: read-out: PPB (converted)
# Staphylococcus aureus [5] = experiment: Antimicrobial activity against methicillin-resistant Staphylococcus aureus OC 8525 infected in SKH1 mouse assessed as log change in bacterial colony forming unit per gram of skin tissue at 100 mg/kg/day, sc (reference value: 0.8 deltalog CFU); assay type: functional; details: route subcutaneous; outline: as §2
# Staphylococcus aureus [6] = experiment: Antimicrobial activity against methicillin-susceptible Staphylococcus aureus OC 4172 assessed as inhibition of growth by broth microdilution method; assay type: functional
# [7] = fT>MIC in Pseudomonas aeruginosa OC 4351 infected sc dosed SKH1 mouse at 50 mg/kg, sc administered twice at 1 and 3 hrs after infection; assay type: functional; details: route subcutaneous
# [8] = fT>MIC in Staphylococcus aureus Smith OC 4172 infected sc dosed SKH1 mouse at 50 mg/kg, sc administered twice at 1 and 3 hrs after infection; assay type: functional; details: route subcutaneous
# Staphylococcus aureus [9] = experiment: Antimicrobial activity against methicillin-susceptible Staphylococcus aureus Smith OC 4172 infected in SKH1 mouse assessed as log change in bacterial colony forming unit per gram of skin tissue at 1.6 mg/kg/day, sc (reference value: 1.6 deltalog CFU); assay type: functional; details: route subcutaneous
# Plasma [10] = experiment: fCmax in immunocompetent SKH1 mouse plasma at 50 mg/kg, sc; assay type: ADME, organism-based; design: dose 50 mg/kg, route subcutaneous; details: in vivo; outline: as §1
# [11] = fT>MIC in Staphylococcus aureus OC 4172 infected sc dosed SKH1 mouse administered in 24 hrs dosing interval; assay type: functional; outline: as §3
# Staphylococcus aureus [12] = experiment: Antimicrobial activity against methicillin-resistant Staphylococcus aureus OC 8525 assessed as inhibition of growth by broth microdilution method; assay type: functional
# [13] = fT>MIC in Pseudomonas aeruginosa OC 4354 infected sc dosed SKH1 mouse administered in 24 hrs dosing interval; assay type: functional; outline: as §3
# Staphylococcus aureus [14] = experiment: Antimicrobial activity against methicillin-resistant Staphylococcus aureus OC 8525 infected in SKH1 mouse assessed as log change in bacterial colony forming unit per gram of skin tissue at 1.6 mg/kg/day, sc (reference value: 0.8 deltalog CFU); assay type: functional; details: route subcutaneous; outline: as §2
# [15] = fT>MIC in Staphylococcus aureus OC 8525 infected sc dosed SKH1 mouse at 50 mg/kg, sc administered twice at 1 and 3 hrs after infection; assay type: functional; details: route subcutaneous
# [16] = Tmax in immunocompetent SKH1 mouse plasma at 50 mg/kg, sc; assay type: ADME, organism-based; design: dose 50 mg/kg, route subcutaneous; outline: as §1
# [17] = fT>MIC in Pseudomonas aeruginosa OC 4351 infected sc dosed SKH1 mouse administered in 24 hrs dosing interval; assay type: functional
# Staphylococcus aureus [18] = experiment: Antimicrobial activity against methicillin-susceptible Staphylococcus aureus Smith OC 4172 infected in SKH1 mouse assessed as log change in bacterial colony forming unit per gram of skin tissue at 25 mg/kg/day, sc (reference value: 1.6 deltalog CFU); assay type: functional; details: route subcutaneous; outline: as §2
# Staphylococcus aureus [19] = experiment: Antimicrobial activity against methicillin-susceptible Staphylococcus aureus Smith OC 4172 infected in SKH1 mouse assessed as log change in bacterial colony forming unit per gram of skin tissue at 6.2 mg/kg/day, sc (reference value: 1.6 deltalog CFU); assay type: functional; details: route subcutaneous
# Staphylococcus aureus [20] = experiment: Antimicrobial activity against methicillin-resistant Staphylococcus aureus OC 8525 infected in SKH1 mouse assessed as log change in bacterial colony forming unit per gram of skin tissue at 25 mg/kg/day, sc (reference value: 0.8 deltalog CFU); assay type: functional; details: route subcutaneous
# [21] = fT>MIC in Pseudomonas aeruginosa OC 4354 infected sc dosed SKH1 mouse at 50 mg/kg, sc administered twice at 1 and 3 hrs after infection; assay type: functional; details: route subcutaneous
# Staphylococcus aureus [22] = experiment: Antimicrobial activity against methicillin-susceptible Staphylococcus aureus Smith OC 4172 infected in SKH1 mouse assessed as log change in bacterial colony forming unit per gram of skin tissue at 100 mg/kg/day, sc (reference value: 1.6 deltalog CFU); assay type: functional; details: route subcutaneous
compound,measurement,setting,value
Cc1nnc(SCC2=C(C(=O)O)N3C(=O)[C@@H](NC(=O)Cn4cnnn4)[C@H]3SC2)s1 [CEFAZOLIN],fAUC,Plasma [1],565 µg·min/mL
same,deltalog10CFU,Staphylococcus aureus [2],-1.2
same,fT>MIC,[3],1.3%
same,fraction unbound,[4],0.19
same,deltalog10CFU,Staphylococcus aureus [5],-0.3
same,MIC,Staphylococcus aureus [6],0.5 µg/mL
same,fT>MIC,[7],1.5 h
same,fT>MIC,[8],2.4 h
same,deltalog10CFU,Staphylococcus aureus [9],-0.6
same,fCmax,Plasma [10],19 µg/mL
same,fT>MIC,[11],10.2%
same,MIC,Staphylococcus aureus [12],16 µg/mL
same,fT>MIC,[13],3.3%
same,deltalog10CFU,Staphylococcus aureus [14],0.6
same,fT>MIC,[15],0.3 h
same,Tmax,[16],7.5 min
same,fT>MIC,[17],6.4%
same,deltalog10CFU,Staphylococcus aureus [18],-2
same,deltalog10CFU,Staphylococcus aureus [19],1.6
same,deltalog10CFU,Staphylococcus aureus [20],-1.3
same,fT>MIC,[21],0.8 h
same,deltalog10CFU,Staphylococcus aureus [22],-1.7
